Columns and labels:
[1] = target: 5-hydroxytryptamine receptor 4 (Rattus norvegicus) (UniProt Q62758); test: Relaxation of carbachol induced contractions of rat tunica muscularis mucosae
How it was run: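 Rat esophagus tunica muscularis mucosae strips, equilibrated 30 min, then contracted isometrically with carbachol (3 μM) to a stable tonic plateau within 20 min. Test agent added cumulatively to relax the strip. Buffer held corticosterone acetate (30 μM), fluoxetine (1 μM) and pargyline (10 μM).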

[2] = target: T1, Serotonin 3 (5-HT3) receptor (Rattus norvegicus, UniProt P35563+Q9JJ16); test: Inhibition of [3H]GR-65630 binding to 5-hydroxytryptamine 3 receptor; assay type: protein-complex assay
T1 sequence (P35563 whole entry): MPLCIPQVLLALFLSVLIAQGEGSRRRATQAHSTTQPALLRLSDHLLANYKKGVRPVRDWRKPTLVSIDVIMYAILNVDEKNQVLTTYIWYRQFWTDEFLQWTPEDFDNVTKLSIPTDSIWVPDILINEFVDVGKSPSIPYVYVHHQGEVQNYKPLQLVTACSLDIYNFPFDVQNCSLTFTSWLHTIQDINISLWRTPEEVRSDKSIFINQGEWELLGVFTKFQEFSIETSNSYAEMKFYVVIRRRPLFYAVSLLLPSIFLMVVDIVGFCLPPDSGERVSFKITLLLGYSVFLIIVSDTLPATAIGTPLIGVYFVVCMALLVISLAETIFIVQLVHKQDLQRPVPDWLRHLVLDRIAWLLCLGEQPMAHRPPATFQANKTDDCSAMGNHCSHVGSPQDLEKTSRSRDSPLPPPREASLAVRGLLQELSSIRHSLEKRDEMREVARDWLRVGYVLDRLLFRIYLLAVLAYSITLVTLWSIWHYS
T1 sequence (Q9JJ16 whole entry): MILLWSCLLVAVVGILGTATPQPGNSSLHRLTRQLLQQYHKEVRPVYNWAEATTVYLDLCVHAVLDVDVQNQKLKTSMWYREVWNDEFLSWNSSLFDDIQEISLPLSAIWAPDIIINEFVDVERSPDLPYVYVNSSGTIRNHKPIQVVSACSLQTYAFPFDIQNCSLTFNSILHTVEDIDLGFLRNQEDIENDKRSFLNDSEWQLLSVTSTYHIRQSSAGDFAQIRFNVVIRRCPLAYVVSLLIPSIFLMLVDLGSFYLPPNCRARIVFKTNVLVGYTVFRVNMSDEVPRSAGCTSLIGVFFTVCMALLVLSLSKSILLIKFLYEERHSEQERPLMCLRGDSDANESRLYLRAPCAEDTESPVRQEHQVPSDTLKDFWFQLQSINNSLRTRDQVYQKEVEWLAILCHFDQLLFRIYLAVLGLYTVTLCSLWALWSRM

[3] = target: T1, Serotonin 3 (5-HT3) receptor; test: The ability to inhibit [3H]GR-65630 binding to 5-hydroxytryptamine 3 receptor in rat brain cortices; assay type: tissue-based
How it was run: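 Membranes from male rat brain cortices incubated with [3H]GR65630 (0.2 nM) as radioligand.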

[4] = target: Serotonin 1 (5-HT1) receptor (Rattus norvegicus, UniProt P28564+P30940+P19327+P28565); test: The ability to inhibit [3H]5-HT binding to 5-hydroxytryptamine 1 receptor in rat cortex
[5] = target: T2, Adrenergic receptor alpha-2 (Rattus norvegicus, UniProt P22086+P19328+P22909); test: The ability to inhibit [3H]rauwolscine binding to alpha-2 adrenergic receptor in rat cortex
T2 sequence (P22086 whole entry): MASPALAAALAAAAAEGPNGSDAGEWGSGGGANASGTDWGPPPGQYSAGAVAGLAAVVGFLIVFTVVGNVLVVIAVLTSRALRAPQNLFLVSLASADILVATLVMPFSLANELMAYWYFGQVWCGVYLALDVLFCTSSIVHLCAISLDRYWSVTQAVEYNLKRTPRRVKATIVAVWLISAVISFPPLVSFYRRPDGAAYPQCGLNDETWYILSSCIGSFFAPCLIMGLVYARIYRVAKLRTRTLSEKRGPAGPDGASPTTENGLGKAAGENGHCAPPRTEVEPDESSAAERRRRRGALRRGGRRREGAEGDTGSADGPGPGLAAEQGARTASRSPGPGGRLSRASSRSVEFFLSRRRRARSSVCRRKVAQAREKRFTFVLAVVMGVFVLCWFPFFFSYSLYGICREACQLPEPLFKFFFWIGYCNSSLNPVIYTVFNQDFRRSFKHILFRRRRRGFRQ
T2 sequence (P19328 whole entry): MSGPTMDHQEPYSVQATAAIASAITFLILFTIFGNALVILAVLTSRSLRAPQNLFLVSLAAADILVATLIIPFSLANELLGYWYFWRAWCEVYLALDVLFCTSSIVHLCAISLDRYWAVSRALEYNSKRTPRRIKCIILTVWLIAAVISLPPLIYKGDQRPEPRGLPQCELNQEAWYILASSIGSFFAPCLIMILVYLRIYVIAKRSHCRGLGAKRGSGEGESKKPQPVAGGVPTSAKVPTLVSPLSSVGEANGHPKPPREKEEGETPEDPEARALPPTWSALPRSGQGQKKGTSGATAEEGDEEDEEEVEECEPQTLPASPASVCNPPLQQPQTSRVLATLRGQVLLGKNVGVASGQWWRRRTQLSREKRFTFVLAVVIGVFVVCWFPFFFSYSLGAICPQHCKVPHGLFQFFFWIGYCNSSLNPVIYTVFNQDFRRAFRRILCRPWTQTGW
T2 sequence (P22909 whole entry): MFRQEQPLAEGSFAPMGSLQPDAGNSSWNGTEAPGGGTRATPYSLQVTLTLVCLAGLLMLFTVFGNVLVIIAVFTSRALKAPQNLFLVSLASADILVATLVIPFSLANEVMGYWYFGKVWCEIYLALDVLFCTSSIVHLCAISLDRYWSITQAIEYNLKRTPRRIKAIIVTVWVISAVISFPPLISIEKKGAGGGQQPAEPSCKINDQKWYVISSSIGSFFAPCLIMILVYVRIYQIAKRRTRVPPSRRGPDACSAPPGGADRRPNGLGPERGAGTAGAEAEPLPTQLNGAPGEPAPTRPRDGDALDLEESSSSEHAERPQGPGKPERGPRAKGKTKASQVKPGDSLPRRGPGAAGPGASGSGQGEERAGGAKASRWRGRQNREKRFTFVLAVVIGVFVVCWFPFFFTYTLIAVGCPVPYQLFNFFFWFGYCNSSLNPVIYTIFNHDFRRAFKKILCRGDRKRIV

[6] = %E relative to serotonin is 100%; assay type: functional
D(2) dopamine receptor = D(2) dopamine receptor (Rattus norvegicus, UniProt P61169); test: The ability to inhibit [3H]domperidone binding to dopamine receptor D2 in rat striata
Adrenergic receptor beta = Adrenergic receptor beta (Rattus norvegicus, UniProt P18090+P10608+P26255); test: The ability to inhibit [3H]dihydroalprenolol prenolol binding to Beta adrenergic receptor in rat whole brain
[7] = target: Serotonin 2 (5-HT2) receptor (Rattus norvegicus, UniProt P30994+P08909+P14842); test: The ability to inhibit [3H]ketanserin binding to 5-hydroxytryptamine 2 receptor in rat whole brain
[8] = target: T3, Alpha-1A adrenergic receptor (Rattus norvegicus, UniProt P43140); test: The ability to inhibit [3H]prazosin binding to Alpha-1 adrenergic receptor in rat whole brain
T3 sequence (P43140 whole entry): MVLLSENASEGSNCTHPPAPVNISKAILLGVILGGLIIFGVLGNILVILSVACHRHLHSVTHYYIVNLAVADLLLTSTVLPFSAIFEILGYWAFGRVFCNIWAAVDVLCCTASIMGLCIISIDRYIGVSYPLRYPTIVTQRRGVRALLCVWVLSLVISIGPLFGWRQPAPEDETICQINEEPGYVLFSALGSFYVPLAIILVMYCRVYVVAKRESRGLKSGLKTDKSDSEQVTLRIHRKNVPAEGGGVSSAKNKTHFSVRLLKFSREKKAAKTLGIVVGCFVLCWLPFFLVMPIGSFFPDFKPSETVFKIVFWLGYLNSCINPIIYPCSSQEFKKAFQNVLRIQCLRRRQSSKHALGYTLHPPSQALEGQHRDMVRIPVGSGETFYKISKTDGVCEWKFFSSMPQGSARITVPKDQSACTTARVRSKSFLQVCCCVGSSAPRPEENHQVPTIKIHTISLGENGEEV

D(1A) dopamine receptor = D(1A) dopamine receptor (Rattus norvegicus, UniProt P18901); test: The ability to inhibit [3H]-SCH- 23390 binding to Dopamine receptor D1 in rat striata
Chain of D(1A) dopamine receptor (P18901 whole entry): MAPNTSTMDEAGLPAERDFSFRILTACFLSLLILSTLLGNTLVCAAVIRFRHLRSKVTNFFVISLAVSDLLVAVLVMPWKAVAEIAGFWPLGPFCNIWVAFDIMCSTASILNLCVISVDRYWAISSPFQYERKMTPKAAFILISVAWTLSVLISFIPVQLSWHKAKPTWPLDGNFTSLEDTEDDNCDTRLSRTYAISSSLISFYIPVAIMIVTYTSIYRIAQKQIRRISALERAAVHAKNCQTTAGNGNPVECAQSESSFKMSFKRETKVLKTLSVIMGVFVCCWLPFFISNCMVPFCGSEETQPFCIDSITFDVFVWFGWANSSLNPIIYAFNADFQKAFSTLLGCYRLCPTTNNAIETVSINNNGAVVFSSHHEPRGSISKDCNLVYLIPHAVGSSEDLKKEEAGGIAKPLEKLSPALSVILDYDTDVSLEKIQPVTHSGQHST

Chain of 5-hydroxytryptamine receptor 4 (Rattus norvegicus) (Q62758 whole entry): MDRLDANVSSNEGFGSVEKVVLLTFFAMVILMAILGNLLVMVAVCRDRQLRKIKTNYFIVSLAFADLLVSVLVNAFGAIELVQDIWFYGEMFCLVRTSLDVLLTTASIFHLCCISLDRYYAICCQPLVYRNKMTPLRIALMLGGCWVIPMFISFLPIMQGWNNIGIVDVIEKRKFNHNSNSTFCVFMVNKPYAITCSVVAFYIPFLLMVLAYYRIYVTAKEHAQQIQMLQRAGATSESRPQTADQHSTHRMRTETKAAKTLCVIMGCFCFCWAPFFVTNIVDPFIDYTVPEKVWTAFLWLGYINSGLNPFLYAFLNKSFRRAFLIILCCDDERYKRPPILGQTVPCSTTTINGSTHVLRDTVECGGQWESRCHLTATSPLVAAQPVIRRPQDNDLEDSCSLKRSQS
Chain of D(2) dopamine receptor (P61169 whole entry): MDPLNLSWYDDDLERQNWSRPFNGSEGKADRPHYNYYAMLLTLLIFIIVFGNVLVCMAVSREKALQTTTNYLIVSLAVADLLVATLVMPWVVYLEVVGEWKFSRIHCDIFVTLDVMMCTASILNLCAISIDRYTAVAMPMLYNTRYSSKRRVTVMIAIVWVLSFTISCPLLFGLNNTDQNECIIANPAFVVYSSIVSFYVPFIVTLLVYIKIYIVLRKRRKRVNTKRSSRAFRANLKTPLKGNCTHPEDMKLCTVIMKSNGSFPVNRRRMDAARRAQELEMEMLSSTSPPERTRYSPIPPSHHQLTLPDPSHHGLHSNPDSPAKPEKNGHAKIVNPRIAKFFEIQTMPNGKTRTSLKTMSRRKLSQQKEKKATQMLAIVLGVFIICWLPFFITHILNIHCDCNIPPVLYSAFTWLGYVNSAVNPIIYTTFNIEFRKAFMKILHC

O=C(NC1CCN2CCCC12)c1ccccc1 (centres undefined)
ED50 [1]: > 10000 nM
Ki [2]: > 200 nM

CCOc1cc(N)c(Cl)cc1C(=O)NCC1CCN2CCCC12 (centres undefined)
ED50 [1]: 1380 nM
Ki [2]: 25 nM

COc1cc(N)c(Cl)cc1C(=O)NC[C@H]1CCN2CCC[C@H]12
ED50 [1]: 323 nM
Ki [2]: 66 nM

CC(C)n1c(=O)n(C(=O)CC2CC3CCC(C2)N3C)c2ccccc21 (centres undefined)
Ki [3]: > 10000 nM
ED50 [1]: 40.2 nM
Ki [4]: > 10000 nM
Ki [5]: > 10000 nM
E [6]: > 111%
Ki (D(2) dopamine receptor): > 10000 nM
Ki (Adrenergic receptor beta): > 10000 nM
Ki [7]: > 10000 nM
Ki [8]: > 10000 nM
Ki (D(1A) dopamine receptor): > 10000 nM

NCCc1c[nH]c2ccc(O)cc12
ED50 [1]: 16 nM

COc1cc(N)c(Cl)cc1C(=O)NC[C@@H]1CCN2CCC[C@@H]12 (relative stereo)
ED50 [1]: 23 nM
Ki [4]: > 10000 nM
Ki [5]: > 10000 nM
E [6]: 93%
Ki (D(2) dopamine receptor): > 10000 nM
Ki [2]: 152 nM
Ki (Adrenergic receptor beta): > 10000 nM
Ki [7]: > 10000 nM
Ki [8]: > 10000 nM
Ki (D(1A) dopamine receptor): > 10000 nM

COc1cc(N)c(Cl)cc1C(=O)NCC1CCN2CCCC12 (stereo in doubt; 1A) [listing 1 of 2 here]
Ki [2]: 104 nM

COc1cc(N)c(Cl)cc1C(=O)NCC1CCN2CCCC12 (stereo in doubt; 1A) [listing 2 of 2 here]
ED50 [1]: 64 nM

COc1cc(N)c(Cl)cc1C(=O)NCC1CCN2CCCC12 (stereo in doubt; 1E) [listing 1 of 2 here]
Ki [2]: 278 nM

COc1cc(N)c(Cl)cc1C(=O)NCC1CCN2CCCC12 (stereo in doubt; 1E) [listing 2 of 2 here]
ED50 [1]: 280 nM

COc1cc(N)c(Cl)cc1C(=O)NC1CCN2CCCC12 (stereo in doubt; 1F) [listing 1 of 2 here]
Ki [2]: 14 nM

COc1cc(N)c(Cl)cc1C(=O)NC1CCN2CCCC12 (stereo in doubt; 1F) [listing 2 of 2 here]
ED50 [1]: 187 nM

CCOc1cc(N)c(Cl)cc1C(=O)NC1CCN2CCCC12 (stereo in doubt; 1G) [listing 1 of 2 here]
Ki [2]: 8 nM

CCOc1cc(N)c(Cl)cc1C(=O)NC1CCN2CCCC12 (stereo in doubt; 1G) [listing 2 of 2 here]
ED50 [1]: 2270 nM

COc1cc(N)c(Cl)cc1C(=O)NC1CCN2CCCC12 (stereo in doubt; 1J) [listing 1 of 2 here]
Ki [2]: 96 nM

COc1cc(N)c(Cl)cc1C(=O)NC1CCN2CCCC12 (stereo in doubt; 1J) [listing 2 of 2 here]
ED50 [1]: 3450 nM

CCOc1cc(N)c(Cl)cc1C(=O)NC1CCN2CCCC12 (stereo in doubt; 1K) [listing 1 of 2 here]
Ki [2]: 99 nM

CCOc1cc(N)c(Cl)cc1C(=O)NC1CCN2CCCC12 (stereo in doubt; 1K) [listing 2 of 2 here]
ED50 [1]: > 10000 nM

COc1cc(N)c(Cl)cc1C(=O)N[C@H]1CN2CCC1CC2 [(R)ZACOPRIDE]
ED50 [1]: 505 nM
Ki [4]: > 10000 nM
Ki [5]: > 10000 nM
E [6]: 96%
Ki (D(2) dopamine receptor): > 10000 nM
Ki [2]: 8 nM
Ki (Adrenergic receptor beta): > 10000 nM
Ki [7]: 415 nM
Ki [8]: > 10000 nM
Ki (D(1A) dopamine receptor): > 10000 nM

COc1cc(N)c(Cl)cc1C(=O)NC1CCN(CCCOc2ccc(F)cc2)CC1OC (centres undefined) [CISAPRIDE]
ED50 [1]: 54.7 nM
Ki [4]: > 10000 nM
E [6]: 105%
Ki (Adrenergic receptor beta): > 10000 nM
Ki [8]: 30 nM
Ki (D(1A) dopamine receptor): 1700 nM

CCN(CC)CCNC(=O)c1cc(Cl)c(N)cc1OC [METOCLOPRAMIDE]
ED50 [1]: 24100 nM
Ki [2]: 240 nM

COc1cc(N)c(Cl)cc1C(=O)NC1CCN2CCCC1C2 (centres undefined) [RENZAPRIDE]
ED50 [1]: 44 nM
Ki [5]: > 10000 nM
E [6]: 98%
Ki (D(2) dopamine receptor): > 10000 nM
Ki (Adrenergic receptor beta): > 10000 nM
Ki [8]: > 10000 nM
Ki (D(1A) dopamine receptor): > 10000 nM

Source: ChEMBL document CHEMBL1125444 (J Med Chem, 1992)
